Here are results for 11 molecules from ChEMBL document CHEMBL1150387, “Development and experimental validation of a docking strategy for the generation of kinase-targeted libraries” (J Med Chem, 2008).

In test [1] the target is High affinity nerve growth factor receptor (Homo sapiens) (UniProt P04629). The test is described as follows: Inhibition of TrkA at 10 uM by HTRF assay relative to control. In outline: (§1)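 HTRF kinase assay, one panel of kinases. Inhibitor stock 50 µM in 100% DMSO; tested at 10 µM. ATP and substrate at final levels near Km. Final buffer: 50 mM Hepes/NaOH pH 7.4, 40 µM Na3VO4, 0.005% Tween-20, 1 mM DTT, MnCl2 or MgCl2 at kinase-dependent levels. Started by adding ATP/substrate. Reaction run at room temperature, time varied by kinase. Detection mix in 50 mM Hepes pH 7.4, 0.1% BSA, 150 mM KF, incubated ≥1 h at room temperature. Activity expressed as % of uninhibited control; n=2.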
(TR-FRET usually uses a lanthanide donor and a delayed reading to cut background.)

Test [2] has as its target T1, Serine/threonine-protein kinase Chk1 (Homo sapiens) (UniProt O14757).
T1 sequence (whole entry): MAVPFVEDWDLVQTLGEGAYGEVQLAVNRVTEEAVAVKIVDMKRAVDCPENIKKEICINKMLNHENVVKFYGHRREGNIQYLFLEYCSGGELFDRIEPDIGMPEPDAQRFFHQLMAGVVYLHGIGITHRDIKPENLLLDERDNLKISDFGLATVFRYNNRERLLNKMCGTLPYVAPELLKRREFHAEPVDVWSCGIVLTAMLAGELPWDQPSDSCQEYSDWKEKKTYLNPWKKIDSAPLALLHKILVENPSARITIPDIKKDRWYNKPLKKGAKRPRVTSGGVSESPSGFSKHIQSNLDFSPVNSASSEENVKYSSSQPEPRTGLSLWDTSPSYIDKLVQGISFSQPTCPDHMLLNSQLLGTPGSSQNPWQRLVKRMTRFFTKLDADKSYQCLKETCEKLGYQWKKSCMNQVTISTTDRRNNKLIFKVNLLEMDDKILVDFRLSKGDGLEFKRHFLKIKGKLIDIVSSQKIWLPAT
The test is described as follows: Inhibition of CHK1 at 10 uM by HTRF assay relative to control. In outline: as §1

Test [3] deals with Proto-oncogene tyrosine-protein kinase Src (Homo sapiens) (UniProt P12931). Description: Inhibition of Src at 10 uM by HTRF assay relative to control. The essentials: as §1
Test [4] addresses T2, Ephrin type-B receptor 4 (Homo sapiens) (UniProt P54760).
T2 sequence (whole entry): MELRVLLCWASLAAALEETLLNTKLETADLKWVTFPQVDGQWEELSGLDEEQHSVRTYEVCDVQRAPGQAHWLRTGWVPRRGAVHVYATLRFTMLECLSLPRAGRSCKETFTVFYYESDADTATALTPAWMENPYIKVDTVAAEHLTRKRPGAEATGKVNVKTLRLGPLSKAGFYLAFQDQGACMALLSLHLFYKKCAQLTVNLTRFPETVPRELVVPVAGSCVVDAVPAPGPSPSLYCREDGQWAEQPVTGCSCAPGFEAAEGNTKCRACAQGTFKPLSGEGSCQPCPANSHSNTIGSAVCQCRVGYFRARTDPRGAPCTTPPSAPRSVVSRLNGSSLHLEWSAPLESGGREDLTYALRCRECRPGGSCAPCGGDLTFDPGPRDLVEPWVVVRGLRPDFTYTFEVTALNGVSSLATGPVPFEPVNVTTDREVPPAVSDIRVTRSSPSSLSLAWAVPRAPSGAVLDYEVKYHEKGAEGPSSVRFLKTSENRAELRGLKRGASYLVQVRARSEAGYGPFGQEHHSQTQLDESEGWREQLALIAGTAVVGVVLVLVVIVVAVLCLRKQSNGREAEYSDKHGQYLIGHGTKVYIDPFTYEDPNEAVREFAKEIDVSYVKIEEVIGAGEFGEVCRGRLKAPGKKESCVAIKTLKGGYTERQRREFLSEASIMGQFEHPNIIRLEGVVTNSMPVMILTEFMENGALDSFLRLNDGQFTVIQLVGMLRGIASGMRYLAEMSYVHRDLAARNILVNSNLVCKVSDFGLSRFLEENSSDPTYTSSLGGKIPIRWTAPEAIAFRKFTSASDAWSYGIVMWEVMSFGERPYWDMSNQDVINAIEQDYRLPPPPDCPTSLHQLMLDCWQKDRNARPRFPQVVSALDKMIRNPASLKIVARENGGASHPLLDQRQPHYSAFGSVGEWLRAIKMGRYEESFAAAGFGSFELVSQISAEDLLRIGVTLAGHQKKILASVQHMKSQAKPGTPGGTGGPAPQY
The test is described as follows: Inhibition of EphB4 at 10 uM by HTRF assay relative to control. In outline:
as §1

Test [5] addresses Ribosomal protein S6 kinase beta-1 (Homo sapiens) (UniProt P23443). The test is described as follows: Inhibition of p70S6K at 10 uM by HTRF assay relative to control. In outline:
as §1

Test [6] deals with Vascular endothelial growth factor receptor 1 (Homo sapiens) (UniProt P17948). The test is described as follows: Inhibition of FLT1 at 10 uM by HTRF assay relative to control. The essentials: as §1
Test [7] deals with Protein kinase C alpha type (Homo sapiens) (UniProt P17252). The test is described as follows: Inhibition of PKCalpha at 10 uM by HTRF assay relative to control. The essentials:
as §1

The target in test [8] is Cyclin-dependent kinase 2 (Homo sapiens) (UniProt P24941). The test is described as follows: Inhibition of CDK2 at 10 uM by HTRF assay relative to control. The essentials:
as §1

Test [9] has as its target Cyclin-dependent kinase 1 (Homo sapiens) (UniProt P06493). Description: Inhibition of CDK1 at 10 uM by HTRF assay relative to control. The essentials: as §1
The target in test [10] is Protein kinase C gamma type (Homo sapiens) (UniProt P05129). Description: Inhibition of PKCgamma at 10 uM by HTRF assay relative to control. In outline: as §1
Test [11] addresses Tyrosine-protein kinase Fes/Fps (Homo sapiens) (UniProt P07332). Description: Inhibition of FES at 10 uM by HTRF assay relative to control. In outline:
as §1

Test [12] deals with Vascular endothelial growth factor receptor 2 (Homo sapiens) (UniProt P35968). Description: Inhibition of KDR at 10 uM by HTRF assay relative to control. The essentials:
as §1

The target of test [13] is T3, Calcium/calmodulin-dependent protein kinase type IV (Homo sapiens) (UniProt Q16566).
T3 sequence (whole entry): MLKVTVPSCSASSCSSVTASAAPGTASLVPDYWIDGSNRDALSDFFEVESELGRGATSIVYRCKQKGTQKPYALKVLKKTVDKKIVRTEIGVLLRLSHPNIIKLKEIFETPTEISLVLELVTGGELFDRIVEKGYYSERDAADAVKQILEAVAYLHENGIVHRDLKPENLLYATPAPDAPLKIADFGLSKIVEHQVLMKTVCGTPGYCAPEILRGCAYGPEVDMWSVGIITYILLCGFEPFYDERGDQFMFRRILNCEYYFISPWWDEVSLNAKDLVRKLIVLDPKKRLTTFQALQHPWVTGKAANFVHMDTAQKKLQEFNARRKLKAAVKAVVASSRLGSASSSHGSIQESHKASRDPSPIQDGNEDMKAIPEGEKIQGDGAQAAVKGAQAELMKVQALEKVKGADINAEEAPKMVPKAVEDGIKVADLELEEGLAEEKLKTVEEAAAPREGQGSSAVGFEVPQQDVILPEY
Description: Inhibition of CaMK4 at 10 uM by HTRF assay relative to control. The essentials: as §1

Tyrosine-protein kinase Fes/Fps (Homo sapiens), sequence (P07332 whole entry): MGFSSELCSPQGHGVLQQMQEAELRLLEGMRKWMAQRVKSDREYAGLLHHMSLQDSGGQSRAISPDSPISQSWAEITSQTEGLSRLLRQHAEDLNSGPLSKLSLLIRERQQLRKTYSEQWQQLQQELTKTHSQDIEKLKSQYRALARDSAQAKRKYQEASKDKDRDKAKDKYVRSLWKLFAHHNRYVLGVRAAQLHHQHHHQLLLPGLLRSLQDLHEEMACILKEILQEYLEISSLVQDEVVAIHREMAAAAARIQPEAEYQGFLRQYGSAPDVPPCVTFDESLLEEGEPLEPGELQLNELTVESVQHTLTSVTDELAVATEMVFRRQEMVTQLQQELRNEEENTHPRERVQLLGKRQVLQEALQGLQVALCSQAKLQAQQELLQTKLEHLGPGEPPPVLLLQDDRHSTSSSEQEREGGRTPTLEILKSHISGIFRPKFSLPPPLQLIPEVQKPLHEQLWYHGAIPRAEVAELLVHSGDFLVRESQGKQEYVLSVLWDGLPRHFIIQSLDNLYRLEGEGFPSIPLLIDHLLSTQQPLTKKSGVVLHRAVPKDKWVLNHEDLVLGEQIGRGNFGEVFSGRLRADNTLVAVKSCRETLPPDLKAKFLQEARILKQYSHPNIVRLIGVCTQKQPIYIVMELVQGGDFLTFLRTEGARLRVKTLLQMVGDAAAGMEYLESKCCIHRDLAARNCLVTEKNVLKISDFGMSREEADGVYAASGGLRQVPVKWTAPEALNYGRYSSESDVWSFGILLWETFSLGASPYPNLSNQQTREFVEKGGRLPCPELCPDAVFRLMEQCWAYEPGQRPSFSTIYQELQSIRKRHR
Vascular endothelial growth factor receptor 1 (Homo sapiens), sequence (P17948 whole entry): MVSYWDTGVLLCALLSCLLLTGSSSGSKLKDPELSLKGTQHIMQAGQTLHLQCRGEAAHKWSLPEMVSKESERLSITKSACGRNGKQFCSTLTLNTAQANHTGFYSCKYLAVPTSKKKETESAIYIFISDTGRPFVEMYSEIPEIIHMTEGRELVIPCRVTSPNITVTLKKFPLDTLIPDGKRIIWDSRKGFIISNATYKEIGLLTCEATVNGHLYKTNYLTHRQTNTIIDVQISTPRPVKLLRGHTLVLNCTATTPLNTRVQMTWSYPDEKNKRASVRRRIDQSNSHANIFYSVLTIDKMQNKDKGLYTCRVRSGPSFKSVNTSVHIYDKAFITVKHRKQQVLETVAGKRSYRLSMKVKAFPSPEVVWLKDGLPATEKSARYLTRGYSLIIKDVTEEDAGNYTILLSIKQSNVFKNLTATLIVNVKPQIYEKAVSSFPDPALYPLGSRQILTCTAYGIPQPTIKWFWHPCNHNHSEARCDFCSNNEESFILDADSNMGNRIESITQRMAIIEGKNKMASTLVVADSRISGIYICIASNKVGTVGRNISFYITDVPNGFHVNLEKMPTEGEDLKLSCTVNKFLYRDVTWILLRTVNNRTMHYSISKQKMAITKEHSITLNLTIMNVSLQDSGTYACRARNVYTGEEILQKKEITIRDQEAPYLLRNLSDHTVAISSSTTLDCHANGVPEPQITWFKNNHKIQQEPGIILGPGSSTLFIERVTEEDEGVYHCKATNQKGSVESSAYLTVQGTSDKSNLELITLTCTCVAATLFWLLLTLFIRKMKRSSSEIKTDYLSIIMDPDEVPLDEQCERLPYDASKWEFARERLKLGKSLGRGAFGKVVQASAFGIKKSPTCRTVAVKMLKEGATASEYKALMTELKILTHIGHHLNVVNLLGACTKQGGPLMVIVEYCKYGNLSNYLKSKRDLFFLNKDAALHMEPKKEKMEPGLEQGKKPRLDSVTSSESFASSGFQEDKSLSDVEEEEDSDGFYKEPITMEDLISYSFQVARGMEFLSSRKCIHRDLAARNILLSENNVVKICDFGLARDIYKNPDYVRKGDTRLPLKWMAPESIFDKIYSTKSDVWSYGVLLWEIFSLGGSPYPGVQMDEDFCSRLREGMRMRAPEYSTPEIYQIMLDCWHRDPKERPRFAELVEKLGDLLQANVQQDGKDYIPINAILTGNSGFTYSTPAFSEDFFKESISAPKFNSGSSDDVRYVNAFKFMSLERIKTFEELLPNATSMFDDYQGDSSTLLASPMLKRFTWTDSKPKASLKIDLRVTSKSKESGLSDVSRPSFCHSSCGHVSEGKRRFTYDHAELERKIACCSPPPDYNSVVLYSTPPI
Proto-oncogene tyrosine-protein kinase Src (Homo sapiens), sequence (P12931 2-536 limits assumed): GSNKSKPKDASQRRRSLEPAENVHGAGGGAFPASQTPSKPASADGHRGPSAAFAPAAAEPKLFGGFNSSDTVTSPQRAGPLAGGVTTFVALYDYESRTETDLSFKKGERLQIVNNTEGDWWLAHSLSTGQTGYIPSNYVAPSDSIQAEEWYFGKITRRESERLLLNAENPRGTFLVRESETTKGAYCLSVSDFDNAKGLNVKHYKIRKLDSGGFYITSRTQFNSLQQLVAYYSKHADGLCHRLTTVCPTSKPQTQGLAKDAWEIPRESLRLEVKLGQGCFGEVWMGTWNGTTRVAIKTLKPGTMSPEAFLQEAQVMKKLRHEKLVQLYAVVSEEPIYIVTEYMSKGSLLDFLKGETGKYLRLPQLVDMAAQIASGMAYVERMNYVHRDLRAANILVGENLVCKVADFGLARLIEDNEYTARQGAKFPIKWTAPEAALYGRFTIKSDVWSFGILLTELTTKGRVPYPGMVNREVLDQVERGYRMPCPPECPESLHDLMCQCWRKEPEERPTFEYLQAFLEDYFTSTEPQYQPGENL
Vascular endothelial growth factor receptor 2 (Homo sapiens), sequence (P35968 whole entry): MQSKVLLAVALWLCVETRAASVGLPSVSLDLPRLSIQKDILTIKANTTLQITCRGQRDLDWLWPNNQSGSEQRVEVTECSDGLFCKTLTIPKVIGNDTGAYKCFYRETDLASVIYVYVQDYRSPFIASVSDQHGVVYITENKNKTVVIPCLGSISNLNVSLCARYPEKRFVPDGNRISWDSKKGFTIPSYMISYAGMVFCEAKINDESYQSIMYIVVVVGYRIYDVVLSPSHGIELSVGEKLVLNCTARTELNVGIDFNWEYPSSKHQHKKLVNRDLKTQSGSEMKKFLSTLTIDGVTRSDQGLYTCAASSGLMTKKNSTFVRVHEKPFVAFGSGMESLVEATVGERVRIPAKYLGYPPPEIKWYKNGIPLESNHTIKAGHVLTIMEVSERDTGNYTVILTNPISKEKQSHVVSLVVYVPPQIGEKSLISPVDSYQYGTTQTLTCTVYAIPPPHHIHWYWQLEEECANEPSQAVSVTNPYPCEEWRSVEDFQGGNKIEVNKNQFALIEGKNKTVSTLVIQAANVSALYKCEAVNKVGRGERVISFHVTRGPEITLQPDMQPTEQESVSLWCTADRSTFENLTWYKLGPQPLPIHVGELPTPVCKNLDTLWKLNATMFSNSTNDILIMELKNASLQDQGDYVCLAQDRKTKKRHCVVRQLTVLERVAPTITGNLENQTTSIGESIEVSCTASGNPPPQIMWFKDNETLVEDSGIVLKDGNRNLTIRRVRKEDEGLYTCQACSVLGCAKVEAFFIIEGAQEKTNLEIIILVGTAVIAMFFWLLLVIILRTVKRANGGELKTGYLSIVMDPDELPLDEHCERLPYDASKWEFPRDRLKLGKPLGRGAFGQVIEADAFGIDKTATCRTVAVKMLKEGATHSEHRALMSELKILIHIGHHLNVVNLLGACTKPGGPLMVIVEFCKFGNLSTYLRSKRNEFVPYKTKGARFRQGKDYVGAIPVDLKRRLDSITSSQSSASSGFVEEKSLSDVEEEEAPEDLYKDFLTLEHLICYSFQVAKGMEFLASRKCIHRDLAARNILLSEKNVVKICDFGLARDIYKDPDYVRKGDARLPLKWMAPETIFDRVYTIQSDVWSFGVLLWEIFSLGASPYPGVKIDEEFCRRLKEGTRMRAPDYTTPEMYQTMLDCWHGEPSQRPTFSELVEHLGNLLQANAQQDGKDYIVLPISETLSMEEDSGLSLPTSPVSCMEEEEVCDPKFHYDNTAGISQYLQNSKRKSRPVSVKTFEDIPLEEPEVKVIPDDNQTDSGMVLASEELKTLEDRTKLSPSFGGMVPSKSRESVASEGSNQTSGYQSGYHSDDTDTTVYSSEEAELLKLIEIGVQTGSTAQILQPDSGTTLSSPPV
Cyclin-dependent kinase 1 (Homo sapiens), sequence (P06493 whole entry, looked up): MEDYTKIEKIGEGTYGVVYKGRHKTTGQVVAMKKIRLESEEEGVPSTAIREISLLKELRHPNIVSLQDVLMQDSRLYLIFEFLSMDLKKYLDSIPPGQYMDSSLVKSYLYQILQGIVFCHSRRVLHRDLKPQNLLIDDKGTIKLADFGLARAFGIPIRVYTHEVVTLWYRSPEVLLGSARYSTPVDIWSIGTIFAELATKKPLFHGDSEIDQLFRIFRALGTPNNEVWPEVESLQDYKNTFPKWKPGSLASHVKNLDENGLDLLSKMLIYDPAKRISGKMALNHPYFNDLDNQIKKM

With `Cc1cccc(N(C)c2cc(Nc3cccc(C(=O)NCCCn4ccnc4)c3)ncn2)c1`, the inhibition (usually the relative decrease from the control value, in per cent) in test [1] stood at 7%; in [2] it was 0%; in test [3], 24%; in test [4] it was 0%; in [5] it was 8%; in test [6] it was 0%. The inhibition in test [7] came to 7%; in test [8], 12%; in [9], 0%; in test [10] it was 2%; in test [11], 22%; in [12], 26%. In addition, the inhibition in test [13] amounted to 0%.

With `CN(C)CC(C)(C)CNC(=O)c1cccc(Nc2nccc(Nc3ccc4ncsc4c3)n2)c1`, the inhibition in test [1] came out at 75%; in test [2], 7%; in [3], 99%; in [4], 18%; in test [5], 18%; in test [6], 39%. In addition, the inhibition in [7] stood at 0%; in test [8], 24%; in test [9], 5%; in test [10], 79%; in test [11], 97%; in [12], 89%. In addition, the inhibition in [13] is 16%.

Take `Cc1cccc(Oc2ccnc(N3CCC[C@H]3C(=O)NCc3cccnc3)n2)c1`: the inhibition in test [1] worked out at 4%; in [2] it was 0%; in test [3], 0%; in test [4], 0%; in [5], 16%; in test [6], 0%. Besides, the inhibition in [7] amounted to 0%; in test [8], 8%; in [9], 0%; in test [10], 6%; in test [11], 5%; in test [12] it was 4%. For the same molecule, the inhibition in test [13] stood at 0%.

For the molecule `O=C(NCc1ccncc1)c1cccc(Nc2cc(Nc3cccc(Br)c3)ncn2)c1`, the inhibition in test [1] stood at 8%; in test [2], 4%; in test [3] it was 30%; in test [4], 0%; in [5], 16%; in test [6], 32%. In addition, the inhibition in test [7] was determined as 2%; in test [8], 15%; in test [9] it was 1%; in [10] it was 0%; in test [11], 17%; in [12], 22%. In addition, the inhibition in test [13] is 0%.

With `Cc1cccc(N(C)c2cc(Nc3cccc(C(=O)NCc4ccncc4)c3)ncn2)c1`, the inhibition in test [1] was found to be 13%; in test [2], 3%; in [3] it was 26%; in [4], 0%; in test [5], 9%; in test [6], 0%. The inhibition in test [7] came to 0%; in test [8], 20%; in test [9], 7%; in test [10], 2%; in [11], 22%; in test [12], 19%. Besides, the inhibition in [13] was found to be 0%.

As for `Nc1nc(Nc2ccc3ncsc3c2)cc(N2CCC[C@H]2C(=O)NCCc2cccc(I)c2)n1`, the inhibition in test [1] amounted to 5%; in test [2], 3%; in [3], 0%; in [4] it was 0%; in [5], 10%; in [6] it was 1%. Also, the inhibition is 0% in [7]; 5% in [8]; 0% in [9]; 0% in test [10]; 8% in test [11]; 17% in [12]. The inhibition in test [13] came out at 0%.

`Cc1cccc(Nc2nccc(Nc3cccc(C(=O)N(C)CCc4ccccn4)c3)n2)c1`: the inhibition in test [1] came to 60%; in [2], 5%; in test [3], 64%; in test [4], 5%; in test [5] it was 9%; in test [6] it was 34%. Moreover, the inhibition in test [7] was determined as 0%; in test [8], 28%; in test [9], 1%; in test [10], 14%; in [11], 75%; in test [12], 81%. For the same molecule, the inhibition in test [13] came to 0%.

As to `CC(=O)N1CCN(C(=O)c2cccc(Nc3cc(N(C)c4cccc(C)c4)ncn3)c2)CC1`, the inhibition in test [1] is 12%; in test [2], 2%; in test [3], 17%; in test [4] it was 0%; in test [5], 4%; in test [6], 5%. Besides, the inhibition in [7] is 6%; in test [8] it was 9%; in test [9] it was 0%; in test [10], 5%; in [11] it was 18%; in test [12], 41%. Moreover, the inhibition in test [13] was determined as 0%.

As to `O=C(c1nc(SCc2ccc(Cl)cc2)n2ccccc12)N1CCN(c2cc(Nc3cccc(Br)c3)ncn2)CC1`, the inhibition was 5% in test [1]; 5% in test [2]; 2% in test [3]; 0% in test [4]; 6% in test [5]; 0% in test [6]. Also, the inhibition in test [7] stood at 0%; in test [8] it was 5%; in test [9], 8%; in test [10], 4%; in [11], 0%; in test [12], 0%. For the same molecule, the inhibition in test [13] was determined as 0%.

Consider `COC[C@@H]1CCCN1C(=O)C1CCCN1c1cc(Nc2cccc(Br)c2)ncn1` (stereo partly drawn), for which the inhibition turned out to be 8% in test [1]; 2% in test [2]; 3% in test [3]; 0% in test [4]; 3% in test [5]; 0% in test [6]. Moreover, the inhibition was found to be 0% in test [7]; 4% in test [8]; 0% in test [9]; 5% in test [10]; 5% in test [11]; 0% in [12]. The inhibition in test [13] was 0%.

Regarding `O=C(C1CCN(c2nccc(Nc3ccccc3)n2)CC1)N1CC[C@@H](O)C1`, the inhibition in [1] was 12%; in test [2], 4%; in test [3] it was 4%; in test [4], 0%; in test [5], 10%; in test [6], 6%. Further, the inhibition in [7] came to 0%; in test [8] it was 5%; in test [9] it was 0%; in test [10] it was 5%; in test [11], 2%; in test [12], 4%. The inhibition in test [13] stood at 0%.
